# LEDGF integ inh = blocks HIV-1 LEDGF/p75-dependent DNA integration; actives 0.64% (n = 370,000); TR-FRET IN-LEDGF/p75 DNA integration, Eu/Cy5; inhibition, % at 3.7 µM; AID 743269;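 active = inhibition above the screen-wide mean plus 3 SD, cut at about 13% in these data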;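 also: signal is the Cy5 over europium emission ratio at 671 and 618 nm; 0% = plate median of compound wells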
# TCR CD3 inh = human TCR-CD3 binding inhibition; TAMRA-labeled TCR probe fluorescence, biochemical; inhibition, % at 9.4 µM; actives 0.37% (n = 360,000); in the data active = inhibition above about 19%;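 also: recombinant mutant TCR 2C K166C tagged with TAMRA read by polarization; 0% = receptor in buffer alone and 100% = receptor with positive control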
# ARFGAP1 inhibitor = rat ARFGAP1 inhibition. Q62848. Arfgap1-stimulated ARF1 GTP hydrolysis, GDP FP detection. inhibition, % at 16.5 µM. actives 0.26% (n = 360,000);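 active = inhibition above a per-plate limit, mean inhibition of low control wells plus 3 SD, cut at about 25% in these data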;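 also: 0% = DMSO wells with enzyme and 100% = wells lacking Arfgap1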
# Target sequence (Q62848 1-136 limits assumed): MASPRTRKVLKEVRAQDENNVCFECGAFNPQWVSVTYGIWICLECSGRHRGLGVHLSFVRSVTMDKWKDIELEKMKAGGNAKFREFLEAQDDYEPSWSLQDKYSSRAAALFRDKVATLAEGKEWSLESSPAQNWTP
#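 material = rat Arfgap1 catalytic domain, aa 1-136 | also added = human ARF1(Δ1-17)-GTP substrate | compound dosing = one concentration, 16.5 µM, DMSO 1.26% | times = GTP hydrolysis reaction 2 h at 25 °C | measured by = FP, GDP Alexa 633 tracer displaced from anti-GDP antibody, 620/688 nm | evaluation = percent inhibition of Arfgap1-stimulated GTP hydrolysis | replication = single well per compound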
# MBD2 inh = blocks human MBD2 binding to methylated DNA; Q9UBB5; TR-FRET, MBD2 binding to methylated oligonucleotide; inhibition, % at 4.4 µM; actives 0.31% (n = 370,000); AID 686964; in the data active = inhibition above about 13%
# Target sequence (Q9UBB5 whole entry, looked up): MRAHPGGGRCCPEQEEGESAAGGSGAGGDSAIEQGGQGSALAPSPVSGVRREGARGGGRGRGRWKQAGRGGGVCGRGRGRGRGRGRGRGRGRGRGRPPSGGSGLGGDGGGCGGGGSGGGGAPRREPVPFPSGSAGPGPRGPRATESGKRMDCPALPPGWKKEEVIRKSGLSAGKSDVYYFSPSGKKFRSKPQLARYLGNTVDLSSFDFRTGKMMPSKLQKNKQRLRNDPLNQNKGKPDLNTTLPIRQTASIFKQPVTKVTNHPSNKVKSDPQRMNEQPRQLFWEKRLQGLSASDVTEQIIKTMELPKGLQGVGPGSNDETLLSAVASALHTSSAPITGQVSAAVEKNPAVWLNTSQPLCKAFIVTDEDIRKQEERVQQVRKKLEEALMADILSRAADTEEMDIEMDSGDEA
# UHRF1 binding = UHRF1 methyl-DNA binding inhibition | inhibition, % at 4.4 µM | actives 0.75% (n = 370,000) | Q96T88 | UHRF1 binding to methylated oligo, TR-FRET; in the data active = inhibition above about 21%;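 also: UHRF1 SRA domain binding a hemimethylated CpG hairpin DNA probe; 0% = median of test compound wells and 100% = reference inhibitor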
# ASAP1 inh = inhibitors of human ASAP1 ArfGAP activity; actives 0.19% (n = 360,000); ASAP1-stimulated ARF1 GTP hydrolysis, GDP FP detection; inhibition, % at 16.5 µM; in the data active = inhibition above about 25%;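 also: 0% = vehicle with enzyme and substrate and 100% = no enzyme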
# IN multimer up = counter-screen for LEDGF/p75 integration inhibitors: HIV-1 integrase multimerization activators; shares compounds with LEDGF integ inh; TR-FRET HIV-1 integrase multimerization, biochemical; activation, % at 7.7 µM; actives 17% (n = 2,000); AID 1053131; in the data active = activation above about 8.9%
# TR-FRET interf = counter-screen for LEDGF/p75 integration inhibitors: TR-FRET optical interference; TR-FRET optical interference counterscreen, HIV-1 IN multimerization; AID 1053135; 2,000 tested, under 10 active; shares compounds with LEDGF integ inh; inhibition, % at 7.7 µM;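 active = inhibition above the mean over all tested compounds plus 3 SD, which no compound reached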;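 also: 0% = integrase with antibodies and DMSO and 100% = antibodies without integrase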
# LEDGF integ conf = confirmation of HIV-1 LEDGF/p75-dependent integration inhibitors. shares compounds with LEDGF integ inh. TR-FRET LEDGF/p75-dependent HIV-1 integration, biochemical. inhibition, % at 3.7 µM. actives 36% (n = 2,000). AID 1053136; in the data active = inhibition above about 14%
# Active calls of the source: *; / = no result given. Only some compounds are listed: those with a hit (about 2% of all), similar ones and a draw of the others.
SMILES,LEDGF integ inh,TCR CD3 inh,ARFGAP1 inhibitor,MBD2 inh,UHRF1 binding,ASAP1 inh,IN multimer up,TR-FRET interf,LEDGF integ conf
CCn1c(=O)cc(SCC(=O)NCCCN2CCC(C)CC2)c2ccccc21,4,4,-5,0,-2,3,/,/,/
Cc1nnc(NC(=O)c2sc3ccccc3c2Cl)s1,-1,5,1,-5,-2,-2,/,/,/
CCC(=O)Nc1ncc2c(n1)CC(c1ccco1)CC2=O (stereo not given),18*,9,2,2,8,0,3,-11,-6
O=c1[nH]nc(SCc2nnc(-c3cccc(Cl)c3)o2)n1C1CCCCC1,4,4,-4,-7,2,3,/,/,/
Cc1ccc(S(=O)(=O)/N=C2\C=C(Nc3cccc(C(=O)O)c3)C(=O)c3ccccc32)cc1,52*,0,1,-3,7,10,0,0,64*
O=C(CSc1nccc2ccccc12)N1CCN(c2ccccn2)CC1,14*,-3,1,-16,-16,-6,3,-16,-2
CCc1ccccc1-n1c(SCC(=O)NC)nnc1-c1cccnc1,22*,1,2,2,3,-7,0,2,-8
Cc1no[n+]([O-])c1COc1cccc(/C=N/Nc2nncn2N)c1,58*,-7,11,-3,11,-4,1,-5,-3
Cc1ccc(CN2CCN(C(=O)CCN3C(=O)c4ccccc4C3=O)CC2)cc1,79*,-11,-3,4,3,-4,-1,3,2
O=C(O)c1cccc(-n2cccc2/C=C/[N+](=O)[O-])c1,36*,0,-6,21*,74*,10,14*,-70,40*
O=C(O)/C=C/c1ccccc1[N+](=O)[O-],1,-4,6,4,-1,-5,/,/,/
Cc1ccc(-n2c(SCC(=O)NC3CCS(=O)(=O)C3)nc3ccccc3c2=O)c(C)c1 (stereo not given),2,3,0,-6,1,3,/,/,/
C[C@H](NC(=O)c1ncn2c1C(=O)NC[C@H]2C)C(=O)OC(C)(C)C,-3,-4,-2,3,3,7,/,/,/
COc1ccc(Cc2nnc(NC(=O)C3CC(=O)N(c4ccc(OC)cc4)C3)s2)cc1 (stereo not given),-5,1,0,3,6,-1,/,/,/
C=C1CC2C(=O)N(Cc3cc(OC)ccc3OC)C(C(=O)OCC)(C(=O)OCC)C1N2C(=O)OC(C)(C)C (stereo not given),50*,2,-6,-4,-2,-8,2,-9,-9
COc1cccc(CN2C(=O)CCC2(C)C(=O)NC2CCCC2)c1 (stereo not given),22*,3,1,-2,-2,-6,0,-2,3
C[C@@H]1COc2cc(Br)ccc2S(=O)(=O)N1Cc1cn(CC2CCCCC2)nn1,-2,/,/,1,-2,/,/,/,/
O=C(Nc1ncc2c(n1)CC(c1ccco1)CC2=O)c1ccco1 (stereo not given),13*,-7,-6,-3,10,0,1,-4,0
CCCCn1c(N)c(N(CCOC)C(=O)CCCc2nc3ccccc3c(=O)[nH]2)c(=O)[nH]c1=O,3,-2,5,2,-3,-2,/,/,/
Nn1cnnc1N/N=C/c1cc(Br)cc(Br)c1O,44*,5,-14,4,4,4,1,-2,-16
COC(=O)C[C@@H]1C[C@H]2c3cc(NC(=O)CC4CC4)ccc3O[C@H]2[C@@H](CO)O1,-2,-2,16,3,1,8,/,/,/
Nc1ccc(C(=O)N(CCO)CCO)cc1,0,5,8,0,-1,-5,/,/,/
Cc1ccc(N(CC(=O)NC2CCCCC2)S(=O)(=O)c2c(C)noc2C)cc1,21*,-3,2,2,4,0,1,-5,-5
CC(C)(C)c1ccc(/C=N/Nc2nncn2N)cc1,39*,-9,5,1,7,4,-1,5,-8
CCS(=O)(=O)N1CCC2(CC1)OCCN2S(=O)(=O)c1ccccc1,26*,4,4,8,17,11,-6,22,6
SMILES,LEDGF integ inh,TCR CD3 inh,ARFGAP1 inhibitor,MBD2 inh,UHRF1 binding,ASAP1 inh,IN multimer up,TR-FRET interf,LEDGF integ conf
COC(=O)c1c(NC(=O)c2cccnc2Cl)sc(C(=O)N(C)C)c1C,2,3,-6,4,3,7,/,/,/
O=C(Nc1cccc(C2=NCCN2)c1)Nc1cccc(C2=NCCN2)c1,18*,-4,2,0,8,0,-3,12,18*
CC(=O)N1C[C@H]2CON(C)[C@H]2C[C@H]1c1ccc(-c2cccnc2)cc1,-8,1,15,3,8,-1,/,/,/
COc1cc(C)ccc1S(=O)(=O)NC(=O)C1(C)CCN1C(=O)COc1ccc(Cl)cc1 (stereo not given),-1,1,-7,-1,-1,5,/,/,/
CC(C(=O)Nc1cccc([N+](=O)[O-])c1)[n+]1ccccc1 (stereo not given),-5,1,3,-1,1,-8,/,/,/
CCN(CC(=O)Nc1c(F)cccc1F)C(=O)C1CC(=O)N(CCc2ccccc2)C1 (stereo not given),35*,7,-5,2,-1,17,-2,12,-10
COc1cc2c(NCCCCCO)ncnc2c(OC)c1OC,1,7,0,0,1,9,/,/,/
O=c1cc(-c2ccccc2Cl)oc2cccc(O)c12,-6,8,22,1,5,11,/,/,/
O=C1NC(c2cccc(Br)c2)=N/C1=C\c1ccco1,21*,8,9,0,0,-1,4,-20,8
Cn1c(N)c(C(=O)COC(=O)c2cc(-c3ccco3)nc3ccccc23)c(=O)n(C)c1=O,29*,18,-10,10,19,-4,22*,-78,62*
C(=Nc1ccc(N2CCOCC2)cc1)c1c[nH]c2ccccc12,23*,0,7,-8,-2,-7,-1,3,7
CCCCSc1nc2c(cc1C#N)CCC2,1,3,-10,-6,-5,-15,/,/,/
Cc1csc2ncc(C(=O)Nc3cccc(C(F)(F)F)c3)c(=O)n12,3,-3,18,0,2,1,/,/,/
CC(=O)C1C(=O)C=C(c2cccs2)CC1c1ccccc1 (stereo not given),1,2,-6,-1,0,0,/,/,/
Cc1nn(Cc2ccc(Cl)cc2Cl)c(C)c1NC(=O)c1ccc(COc2cc(Cl)ccc2Cl)o1,24*,-3,-4,-2,1,5,0,0,-7
